# According to publication PMC8802302 (Journal of Medicinal Chemistry, 2021):
# Assays:
# DRAK2 = target: T1, DRAK2 (Homo sapiens, UniProt O94768); test: Eurofins kinase enzymatic radiometric assay; type: biochemical
# T1 sequence (O94768 1-372): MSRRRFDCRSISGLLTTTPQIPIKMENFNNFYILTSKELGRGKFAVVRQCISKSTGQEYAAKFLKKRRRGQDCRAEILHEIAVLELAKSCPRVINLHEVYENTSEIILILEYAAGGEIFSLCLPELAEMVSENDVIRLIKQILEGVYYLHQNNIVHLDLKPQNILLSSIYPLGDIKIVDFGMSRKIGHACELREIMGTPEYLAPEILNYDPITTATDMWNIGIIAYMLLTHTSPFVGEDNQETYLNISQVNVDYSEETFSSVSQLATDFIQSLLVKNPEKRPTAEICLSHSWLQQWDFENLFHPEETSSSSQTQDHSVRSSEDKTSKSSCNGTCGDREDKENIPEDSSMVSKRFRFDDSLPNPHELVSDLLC
# Procedure, shortened: (§1)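 Radiometric kinase activity assay with ATP at the Km for each kinase. Test compounds were run as 9-point dose–response curves in duplicate to give IC50.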
# ULK2 = target: T2, ULK2 (Homo sapiens, UniProt Q8IYT8); test: Eurofins kinase enzymatic radiometric assay; type: biochemical
# T2 sequence (Q8IYT8 1-1036): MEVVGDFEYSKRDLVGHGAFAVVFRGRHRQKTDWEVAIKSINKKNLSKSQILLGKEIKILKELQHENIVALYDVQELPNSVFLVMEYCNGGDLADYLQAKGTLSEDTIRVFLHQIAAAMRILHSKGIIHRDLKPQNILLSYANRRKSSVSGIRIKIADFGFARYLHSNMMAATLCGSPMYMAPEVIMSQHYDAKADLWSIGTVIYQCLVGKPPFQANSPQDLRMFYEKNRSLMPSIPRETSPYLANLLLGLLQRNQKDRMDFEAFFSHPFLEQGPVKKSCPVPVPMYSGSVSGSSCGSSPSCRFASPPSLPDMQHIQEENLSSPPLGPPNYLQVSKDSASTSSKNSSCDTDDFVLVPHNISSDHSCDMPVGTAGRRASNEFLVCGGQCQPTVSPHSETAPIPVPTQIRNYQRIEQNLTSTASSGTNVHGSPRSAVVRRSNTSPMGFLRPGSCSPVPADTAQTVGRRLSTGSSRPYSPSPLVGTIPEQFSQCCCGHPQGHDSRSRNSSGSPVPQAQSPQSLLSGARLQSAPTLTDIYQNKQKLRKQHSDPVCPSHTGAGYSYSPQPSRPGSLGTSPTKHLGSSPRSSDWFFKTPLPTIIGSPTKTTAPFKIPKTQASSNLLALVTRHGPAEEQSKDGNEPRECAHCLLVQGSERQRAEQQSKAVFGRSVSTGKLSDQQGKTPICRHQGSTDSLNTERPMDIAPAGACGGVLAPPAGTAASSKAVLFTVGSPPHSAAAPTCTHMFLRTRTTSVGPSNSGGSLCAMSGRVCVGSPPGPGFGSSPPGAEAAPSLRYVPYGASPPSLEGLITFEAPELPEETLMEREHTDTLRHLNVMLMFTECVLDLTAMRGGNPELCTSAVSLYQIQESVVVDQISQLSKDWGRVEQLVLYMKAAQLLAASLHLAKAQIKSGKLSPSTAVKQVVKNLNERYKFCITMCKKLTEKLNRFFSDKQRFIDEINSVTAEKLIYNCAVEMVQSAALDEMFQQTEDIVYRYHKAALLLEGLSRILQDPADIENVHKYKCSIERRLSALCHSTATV
# Procedure, shortened: as §1
# 16-member kinase panel = test: Eurofins custom enzymatic kinase panel, count of kinases inhibited; type: biochemical; conditions: 16-member Eurofins panel, 1 μM
# Procedure, shortened: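 Radiometric kinase assays were run with ATP at Km. Each test compound was tested at a single concentration of 1 μM, in duplicate, against each panel kinase, with results as percent of control. The count is the number of kinases at ≤ 10 PoC, i.e. inhibited ≥ 90%.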
# [1] = system: 403 wild-type (WT) human kinases; test: DiscoverX scanMAX kinome-wide selectivity screen; type: binding; conditions: 403 WT human kinases; for no. kinases with PoC < 10: DiscoverX scanMAX, 1 μM; for S10 (1 μM): Percentage of screened kinases with PoC values < 10 at 1 μM
# DRAK1 (DRAK1-NLuc) = target: T3, DRAK1 (DRAK1-NLuc) (Homo sapiens, UniProt Q9UEE5); test: NanoBRET cellular target engagement assay; type: cell-based
# T3 sequence (Q9UEE5 1-414): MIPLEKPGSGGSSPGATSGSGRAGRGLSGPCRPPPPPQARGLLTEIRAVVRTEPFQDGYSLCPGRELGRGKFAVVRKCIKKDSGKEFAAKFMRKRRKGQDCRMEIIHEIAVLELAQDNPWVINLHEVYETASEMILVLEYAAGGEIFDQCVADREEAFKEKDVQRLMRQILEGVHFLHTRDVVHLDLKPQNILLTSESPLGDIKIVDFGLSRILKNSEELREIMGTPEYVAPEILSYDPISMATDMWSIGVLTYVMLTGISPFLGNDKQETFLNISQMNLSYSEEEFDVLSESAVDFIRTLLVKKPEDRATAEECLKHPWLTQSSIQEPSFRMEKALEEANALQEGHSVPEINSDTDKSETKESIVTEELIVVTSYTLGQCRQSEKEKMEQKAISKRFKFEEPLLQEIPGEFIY
# JAK2 = JAK2 (Homo sapiens, UniProt O60674); test: Eurofins kinase enzymatic radiometric assay; type: biochemical
# Procedure, shortened: as §1
# Sequence of JAK2 (O60674 whole entry): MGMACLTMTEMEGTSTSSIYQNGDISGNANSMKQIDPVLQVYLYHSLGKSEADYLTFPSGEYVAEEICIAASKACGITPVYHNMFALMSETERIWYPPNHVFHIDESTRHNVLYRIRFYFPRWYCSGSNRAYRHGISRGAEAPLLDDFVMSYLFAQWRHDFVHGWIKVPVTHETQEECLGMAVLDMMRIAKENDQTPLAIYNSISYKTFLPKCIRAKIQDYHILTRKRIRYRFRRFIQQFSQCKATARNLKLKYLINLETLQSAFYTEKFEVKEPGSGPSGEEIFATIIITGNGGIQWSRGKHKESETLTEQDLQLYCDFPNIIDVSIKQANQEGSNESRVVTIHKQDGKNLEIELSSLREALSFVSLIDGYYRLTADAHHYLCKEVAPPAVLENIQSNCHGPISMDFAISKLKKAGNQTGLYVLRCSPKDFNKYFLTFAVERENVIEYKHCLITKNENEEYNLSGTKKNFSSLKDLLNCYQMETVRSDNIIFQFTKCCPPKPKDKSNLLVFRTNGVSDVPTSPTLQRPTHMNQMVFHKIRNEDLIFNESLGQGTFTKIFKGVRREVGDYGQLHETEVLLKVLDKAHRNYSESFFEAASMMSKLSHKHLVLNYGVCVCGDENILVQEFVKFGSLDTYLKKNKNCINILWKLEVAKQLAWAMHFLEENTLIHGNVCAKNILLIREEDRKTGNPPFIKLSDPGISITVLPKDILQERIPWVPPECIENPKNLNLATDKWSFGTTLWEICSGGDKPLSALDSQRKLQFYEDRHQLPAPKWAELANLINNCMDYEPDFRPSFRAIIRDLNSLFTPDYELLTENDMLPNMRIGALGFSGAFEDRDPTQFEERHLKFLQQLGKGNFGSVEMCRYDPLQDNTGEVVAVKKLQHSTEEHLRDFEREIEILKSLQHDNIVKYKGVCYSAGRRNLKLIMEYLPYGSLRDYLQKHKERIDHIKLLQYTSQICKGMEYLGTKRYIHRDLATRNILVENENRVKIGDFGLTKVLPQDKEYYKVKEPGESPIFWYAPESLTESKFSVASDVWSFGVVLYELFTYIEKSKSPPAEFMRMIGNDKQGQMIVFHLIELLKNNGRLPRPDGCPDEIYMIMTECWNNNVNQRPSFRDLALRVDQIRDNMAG
compound,measurement,setting,value
"Cc1nn(CC(F)(F)F)cc1Nc1ncc(C2CC2)c(NCCCNC(=O)C2CCC2)n1 [Compound 4, N-(3-((5-Cyclopropyl-2-((3-methyl-1-(2,2,2-trifluoroethyl)-1H-pyrazol-4-yl)amino)pyrimidin-4-yl)amino)propyl)cyclobutanecarboxamide]",IC50,DRAK2,62 nM
same,IC50,ULK2,1740 nM
same,no. kinases ≤ 10 PoC in enzyme panel,16-member kinase panel,1
same,no. kinases with PoC < 10,[1],11
same,S10 (1 μM),[1],0.027
same,"fold loss in potency, enzymatic versus NanoBRET, DRAK1",DRAK1 (DRAK1-NLuc),< 10 fold
same,DRAK1 NanoBRET IC50,"DRAK1 (DRAK1-NLuc); HEK293, 0.5 μM tracer K-9, n = 1 where no error, SEM n = 3",submicromolar
"O=C(NCCCNc1ccnc(Nc2cccc(NC(=O)N3CCCC3)c2)n1)C1CCC1 [Compound 17, N-(3-((4-((3-(Cyclobutanecarboxamido)propyl)amino)pyrimidin-2-yl)amino)phenyl)pyrrolidine-1-carboxamide]",IC50,JAK2,> 10 µM
same,no. kinases ≤ 10 PoC in enzyme panel,16-member kinase panel,0
same,no. kinases with PoC < 10,[1],3
same,S10 (1 μM),[1],0.007
same,"fold loss in potency, enzymatic versus NanoBRET, DRAK1",DRAK1 (DRAK1-NLuc),< 10 fold
